The source made the active and inactive calls. The rule behind the calls is not given here.
Columns and labels:
K562 [1] = assay: Cytotoxicity against human K562 cells after 48 hrs by MTT assay; type: functional, cell-based; settings: K562, 48 h
Outline: (§1)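 K562 and adriamycin-selected K562/A02 cells in RPMI 1640 with 10% fetal calf serum, 37 °C, 5% CO2; kept drug-free >14 days before assay. Log-phase cells at 1 × 10⁵/mL in 96-well plates, exposed to a range of compound concentrations (DMSO stock, final DMSO ≤0.1%) for 48 h. MTT added during last 4 h, formazan in DMSO, read at 570 nm. Duplicate wells, ≥3 experiments. IC50 by Bliss method.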

K562/A02 [2] = assay: Reversal of P-gp-mediated multidrug-resistance in adriamycin-resistant human K562/A02 cells at 10 uM after 48 hrs by MTT assay relative to adriamycin; type: cell-based
Outline: (§2)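 Cells at 3 × 10⁴/well received graded adriamycin plus test compound (final 10 µM), 48 h at 37 °C, 5% CO2, then MTT read-out at 570 nm. Adriamycin IC50 by Bliss method. Fold reversal = IC50 of adriamycin alone / IC50 with modulator. Student's t test versus no modulator, P < 0.05.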

[3] = Cytotoxicity against adriamycin-resistant human K562/A02 cells after 48 hrs by MTT assay; type: functional, cell-based; settings: K562/A02, 48 h; outline: as §1
K562 [4] = assay: Reversal of P-gp-mediated multidrug-resistance in human K562 cells at 10 uM after 48 hrs by MTT assay relative to adriamycin; type: cell-based; outline: as §2
K562/A02 [5] = assay: Inhibition of P-gp-mediated rhodamine-123 uptake in adriamycin-resistant human K562/A02 cells assessed as rhodamine-123 accumulation at 10 uM after 60 mins by flow cytometry; type: cell-based
Outline: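 Rhodamine123 uptake in K562/A02 cells followed by fluorescence after treatment with 10 µM (final) modulator; verapamil group as reference, untreated control. Intracellular rhodamine123 read from a rhodamine123 standard curve, fluorescence taken as relative concentration. Student's t test, P < 0.05.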

K562/A02 [6] = assay: Induction of NO production in adriamycin-resistant human K562/A02 cells at 10 uM after 24 hrs by Griess assay; type: functional, cell-based
Outline: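 K562/A02 cells (5 × 10⁶ per well) exposed in triplicate to 10 µM compound for 24 h, harvested and lysed. Lysates mixed with Griess reagent 30–300 min, absorbance at 570 nm. Nitrite/nitrate quantified against sodium nitrate standard curve; diluent-treated cells as background control. Mean SD of three separate experiments.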

Q: With `COc1ccc(CC2c3cc(OC)c(OC)cc3CCN2C(=O)CCC(=O)OCCCCCCOc2no[n+]([O-])c2S(=O)(=O)c2ccccc2)cc1OC` (stereo not given) as the compound, how does the IC50 (K562 [1]) read?
A: 1.65 µM

Q: What about the fold change (FC) (K562/A02 [2]) of the same compound?
A: 1.96

Q: What about the IC50 [3] of the same compound?
A: 12.5 µM

Q: What about the fold change (FC) (K562 [4]) of the same compound?
A: 1.35

Q: What does the source list for `COc1cc2c(cc1OC)C(Cc1cccc3ccccc13)N(C(=O)CCC(=O)OCCCCOc1no[n+]([O-])c1S(=O)(=O)c1ccccc1)CC2` (stereo not given)?
A: IC50 (K562 [1]): 1 µM; inhibition (K562/A02 [5]): Active; Activity (K562/A02 [6]): Active; fold change (FC) (K562/A02 [2]): 17.4; IC50 [3]: 12.2 µM; fold change (FC) (K562 [4]): 1.47

Q: Which IC50 (K562 [1]) does the source give for `COc1cc2c(cc1OC)C(Cc1cccc3ccccc13)N(C(=O)CCC(=O)OCCOc1no[n+]([O-])c1S(=O)(=O)c1ccccc1)CC2` (stereo not given) here?
A: 1.03 µM

Q: And the fold change (FC) (K562/A02 [2])?
A: 2.02

Q: What about the IC50 [3] of the same compound?
A: 9.98 µM

Q: What about the fold change (FC) (K562 [4]) of the same compound?
A: 1.59

Q: With `COc1cc2c(cc1OC)C(COc1ccccc1)N(C(=O)CCC(=O)OCC#CCOc1no[n+]([O-])c1S(=O)(=O)c1ccccc1)CC2` (stereo not given) as the compound, how does the IC50 (K562 [1]) read?
A: 0.892 µM

Q: What about the fold change (FC) (K562/A02 [2]) of the same compound?
A: 1.73

Q: And the IC50 [3]?
A: 6.36 µM

Q: And the fold change (FC) (K562 [4])?
A: 1.73

Q: With `COc1cccc2c1C(=O)c1c(O)c3c(c(O)c1C2=O)C[C@@](O)(C(=O)CO)C[C@@H]3O[C@H]1C[C@H](N)[C@H](O)[C@H](C)O1` [DOXORUBICIN] as the compound, how does the IC50 [3] read?
A: 17.8 µM

Q: What does the source list for `COc1ccc(CC2c3cc(OC)c(OC)cc3CCN2C(=O)CCC(=O)OCC#CCOc2no[n+]([O-])c2S(=O)(=O)c2ccccc2)cc1OC` (stereo not given)?
A: IC50 (K562 [1]): 0.905 µM; fold change (FC) (K562/A02 [2]): 5.65; IC50 [3]: 8.05 µM; fold change (FC) (K562 [4]): 1.65

Q: What does the source list for `COc1cc2c(cc1OC)C(COc1ccccc1)N(C(=O)CCC(=O)OCCCCOc1no[n+]([O-])c1S(=O)(=O)c1ccccc1)CC2` (stereo not given)?
A: IC50 (K562 [1]): 1.5 µM; fold change (FC) (K562/A02 [2]): 1.68; IC50 [3]: 17.5 µM; fold change (FC) (K562 [4]): 1.06

Q: For `COc1ccc(CCN(C)CCCC(C#N)(c2ccc(OC)c(OC)c2)C(C)C)cc1OC` (stereo not given), which fold change (FC) (K562/A02 [2]) is on record?
A: 17.4

Q: And the fold change (FC) (K562 [4])?
A: 0.96

Q: Which results are given for `CCCCCCCCN/C(=N/C#N)N1CCc2cc(OC)c(OC)cc2C1Cc1ccc(OC)c(OC)c1` (stereo not given)?
A: Activity (K562/A02 [6]): inactive; IC50 [3]: > 500 µM

Q: Which IC50 (K562 [1]) does the source give for `COc1cc2c(cc1OC)C(Cc1cccc3ccccc13)N(C(=O)CCC(=O)OCC#CCOc1no[n+]([O-])c1S(=O)(=O)c1ccccc1)CC2` (stereo not given) here?
A: 0.875 µM

Q: And the inhibition (K562/A02 [5])?
A: Active

Q: What about the Activity (K562/A02 [6]) of the same compound?
A: Active

Q: And the fold change (FC) (K562/A02 [2])?
A: 32

Q: What about the IC50 [3] of the same compound?
A: 7.5 µM

Q: What about the fold change (FC) (K562 [4]) of the same compound?
A: 1.86

Q: For `COc1cc2c(cc1OC)C(COc1ccccc1)N(C(=O)CCC(=O)OCCCCCCOc1no[n+]([O-])c1S(=O)(=O)c1ccccc1)CC2` (stereo not given), which IC50 (K562 [1]) is on record?
A: 1.79 µM

Q: What about the fold change (FC) (K562/A02 [2]) of the same compound?
A: 3.15

Q: And the IC50 [3]?
A: 13.5 µM

Q: What about the fold change (FC) (K562 [4]) of the same compound?
A: 1.2

Q: Which results are given for `COc1cc2c(cc1OC)CN(C(=O)CCC(=O)OCC#CCOc1no[n+]([O-])c1S(=O)(=O)c1ccccc1)CC2`?
A: IC50 (K562 [1]): 0.901 µM; fold change (FC) (K562/A02 [2]): 10.1; IC50 [3]: 8.08 µM; fold change (FC) (K562 [4]): 1.65

Q: For `COc1cc2c(cc1OC)CN(C(=O)CCC(=O)OCCCCCCOc1no[n+]([O-])c1S(=O)(=O)c1ccccc1)CC2`, which IC50 (K562 [1]) is on record?
A: 1.73 µM

Q: What about the fold change (FC) (K562/A02 [2]) of the same compound?
A: 3.2

Q: And the IC50 [3]?
A: 14.6 µM

Q: What about the fold change (FC) (K562 [4]) of the same compound?
A: 1.09

Q: For `COc1cc2c(cc1OC)C(Cc1cccc3ccccc13)N(C(=O)CCC(=O)OCCCCCCOc1no[n+]([O-])c1S(=O)(=O)c1ccccc1)CC2` (stereo not given), which IC50 (K562 [1]) is on record?
A: 1.6 µM

Q: And the fold change (FC) (K562/A02 [2])?
A: 5.05

Q: What about the IC50 [3] of the same compound?
A: 12.3 µM

Q: What about the fold change (FC) (K562 [4]) of the same compound?
A: 1.35

Q: What does the source list for `COc1ccc(CC2c3cc(OC)c(OC)cc3CCN2C(=O)CCC(=O)OCCOc2no[n+]([O-])c2S(=O)(=O)c2ccccc2)cc1OC` (stereo not given)?
A: IC50 (K562 [1]): 1.09 µM; inhibition (K562/A02 [5]): Active; Activity (K562/A02 [6]): Active; fold change (FC) (K562/A02 [2]): 21.3; IC50 [3]: 11.3 µM; fold change (FC) (K562 [4]): 1.47

Q: What does the source list for `COc1cc2c(cc1OC)CN(C(=O)CCC(=O)OCCOc1no[n+]([O-])c1S(=O)(=O)c1ccccc1)CC2`?
A: IC50 (K562 [1]): 1.15 µM; fold change (FC) (K562/A02 [2]): 10.7; IC50 [3]: 12.7 µM; fold change (FC) (K562 [4]): 1.34

Q: What does the source list for `COc1cc2c(cc1OC)C(COc1ccccc1)N(C(=O)CCC(=O)OCCOc1no[n+]([O-])c1S(=O)(=O)c1ccccc1)CC2` (stereo not given)?
A: IC50 (K562 [1]): 1.45 µM; fold change (FC) (K562/A02 [2]): 10.7; IC50 [3]: 10.8 µM; fold change (FC) (K562 [4]): 1.54

Q: With `COc1ccc(CC2c3cc(OC)c(OC)cc3CCN2C(=O)CCC(=O)OCCCCOc2no[n+]([O-])c2S(=O)(=O)c2ccccc2)cc1OC` (stereo not given) as the compound, how does the IC50 (K562 [1]) read?
A: 1.93 µM

Q: And the fold change (FC) (K562/A02 [2])?
A: 1.88

Q: What about the IC50 [3] of the same compound?
A: 13 µM

Q: What about the fold change (FC) (K562 [4]) of the same compound?
A: 1.1

Q: For `COc1cc2c(cc1OC)CN(C(=O)CCC(=O)OCCCCOc1no[n+]([O-])c1S(=O)(=O)c1ccccc1)CC2`, which IC50 (K562 [1]) is on record?
A: 1.56 µM

Q: What about the fold change (FC) (K562/A02 [2]) of the same compound?
A: 1.85

Q: And the IC50 [3]?
A: 11.8 µM

Q: And the fold change (FC) (K562 [4])?
A: 1.5
